The source made the active and inactive calls. No cut-off for these calls is given here.
How the values were obtained:
Candida albicans = assay: Growth inhibition of Candida albicans ATCC 90028 at 32 ug/ml after 24 hrs by OD530 light-scattering microspectrophotometric method; details: ATCC 90028, 24 h, read-out: GI
Pseudomonas aeruginosa = assay: Growth inhibition of Pseudomonas aeruginosa ATCC 27853 at 32 ug/ml after 18 hrs; type: functional; details: ATCC 27853, 18 h, read-out: GI
How it was run: (§1)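 Mid-log cultures were prepared as above and seeded at 5×10^5 CFU/mL with compound at a final 32 μg/mL, then held static at 37 °C for 18 h. Growth was read as OD600. Percent inhibition was calculated against media-only and bacteria-only controls on the same plate.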

Erythrocyte = assay: Hemolytic activity against human RBC after 1 hr by Drabkin's assay; type: ADME, cell-based
Lipid bilayer = assay: Induction of pore formation in POPC vesicles at 20 uM after 3 hrs by carboxyfluorescein dye leakage assay; details: in the assay text read “after 3 mins” for “after 3 hrs”
How it was run: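 POPC or DOPC liposomes were hydrated in 10 mM HEPES, 100 mM KCl, pH 7.4, containing 50 mM carboxyfluorescein. Size was checked by dynamic light scattering, and vesicles were used at 2.2×10^10 per mL. Peptide at 20 μM was equilibrated with vesicles for 3 min, and dye leakage was measured.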

[1] = Hemolytic activity against human RBC at 3.125 uM after 1 hr by Drabkin's assay relative to control; type: ADME, cell-based, Erythrocyte; details: human red blood cells (erythrocytes), read-out: Activity
[2] = Hemolytic activity against human RBC at 1.56 uM after 1 hr by Drabkin's assay relative to control; type: ADME, cell-based, Erythrocyte; details: human red blood cells (erythrocytes), read-out: Activity
[3] = Hemolytic activity against human RBC at 25 uM after 1 hr by Drabkin's assay relative to control; type: ADME, cell-based, Erythrocyte; details: human red blood cells (erythrocytes), read-out: Activity
[4] = Hemolytic activity against human RBC at 0.78 uM after 1 hr by Drabkin's assay relative to control; type: ADME, cell-based, Erythrocyte; details: human red blood cells (erythrocytes), read-out: Activity
[5] = Hemolytic activity against human RBC at 0.39 uM after 1 hr by Drabkin's assay relative to control; type: ADME, cell-based, Erythrocyte; details: human red blood cells (erythrocytes), read-out: Activity
Acinetobacter baumannii = assay: Growth inhibition of Acinetobacter baumannii ATCC 19606 at 32 ug/ml after 18 hrs; type: functional; details: ATCC 19606 = CIP 70.34 = JCM 6841, 18 h, read-out: GI
How it was run: as §1

Staphylococcus aureus = assay: Growth inhibition of methicillin-resistant Staphylococcus aureus ATCC 43300 at 32 ug/ml after 18 hrs; type: functional; details: ATCC 43300, 18 h, read-out: GI
How it was run: (§2)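 Mid-log cultures in cation-adjusted Mueller Hinton broth were added at 5×10^5 CFU/mL to wells at a final compound concentration of 32 μg/mL. Plates stood at 37 °C for 18 h. Growth was read by OD600, and % inhibition was computed against media-only and untreated-bacteria controls.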

[6] = Hemolytic activity against human RBC at 6.25 uM after 1 hr by Drabkin's assay relative to control; type: ADME, cell-based, Erythrocyte; details: human red blood cells (erythrocytes), read-out: Activity
[7] = Hemolytic activity against human RBC at 12.5 uM after 1 hr by Drabkin's assay relative to control; type: ADME, cell-based, Erythrocyte; details: human red blood cells (erythrocytes), read-out: Activity
Klebsiella pneumoniae = assay: Growth inhibition of multidrug-resistant Klebsiella pneumoniae ATCC 700603 at 32 ug/ml after 18 hrs; type: functional; details: ATCC 700603, 18 h, read-out: GI
How it was run: as §2

[8] = Hemolytic activity against human RBC at 100 uM after 1 hr by Drabkin's assay relative to control; type: ADME, cell-based, Erythrocyte; details: human red blood cells (erythrocytes), read-out: Activity
Cryptococcus neoformans = assay: Growth inhibition of Cryptococcus neoformans H99 ATCC 208821 at 32 ug/ml after 24 hrs by resazurin dye-based microspectrophotometric assay; type: functional; details: var. grubii H99 ATCC 208821, 24 h, read-out: GI
How it was run: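 Yeasts were grown 3 days on YPD agar at 30 °C, suspended from five colonies and diluted in YNB broth to a final 2.5×10^3 CFU/mL. Compound at a final 32 μg/mL; incubated 24 h at 35 °C without shaking. C. albicans was read at OD530. C. neoformans was read as OD600–570 after resazurin (0.001% final) and a further 2 h at 35 °C. Fluconazole was the standard.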

[9] = Hemolytic activity against human RBC at 50 uM after 1 hr by Drabkin's assay relative to control; type: ADME, cell-based, Erythrocyte; details: human red blood cells (erythrocytes), read-out: Activity
Escherichia coli = assay: Growth inhibition of Escherichia coli ATCC 25922 at 32 ug/ml after 18 hrs; type: functional; details: ATCC 25922, 18 h, read-out: GI
How it was run: as §1

Compound: O=C(O)[C@@H]1CCCN1C(=O)N1CCCN1C(=O)[C@@H]1CCCN1C(=O)N1CCCN1C(=O)[C@@H]1CCCN1C(=O)N1CCCN1C(=O)[C@@H]1CCCN1C(=O)N1CCCN1C(=O)OCc1ccccc1
- inhibition of growth at 32 µg/mL (Candida albicans): 3.59%
- inhibition of growth at 32 µg/mL (Pseudomonas aeruginosa): -6.53%
- Activity (Erythrocyte): Dose-dependent effect
- Activity (Lipid bilayer): inactive
- hemolysis at 1 h, 3.125 µM [1]: 0.452%
- hemolysis at 1 h, 1.56 µM [2]: 0.542%
- hemolysis at 1 h, 25 µM [3]: -0.361%
- hemolysis at 1 h, 0.78 µM [4]: 0.09%
- hemolysis at 1 h, 0.39 µM [5]: 0.09%
- inhibition of growth at 32 µg/mL (Acinetobacter baumannii): 14%
- inhibition of growth at 32 µg/mL (Staphylococcus aureus): 27%
- hemolysis at 1 h, 6.25 µM [6]: 0.452%
- hemolysis at 1 h, 12.5 µM [7]: 0.09%
- inhibition of growth at 32 µg/mL (Klebsiella pneumoniae): 4.23%
- hemolysis at 1 h, 100 µM [8]: 0.542%
- inhibition of growth at 32 µg/mL (Cryptococcus neoformans): -5.78%
- hemolysis at 1 h, 50 µM [9]: 0.09%
- inhibition of growth at 32 µg/mL (Escherichia coli): 4.23%

Compound: O=CN1CCCN1C(=O)N1CCC[C@H]1C(=O)N1CCCN1C(=O)N1CCC[C@H]1C(=O)N1CCCN1C(=O)N1CCC[C@H]1C(=O)N1CCCN1C(=O)N1CCC[C@H]1C(=O)N1CCCN1C(=O)N1CCC[C@H]1C(=O)NCCO
- Activity (Erythrocyte): Dose-dependent effect
- Activity (Lipid bilayer): inactive
- hemolysis at 1 h, 3.125 µM [1]: 0.02%
- hemolysis at 1 h, 1.56 µM [2]: -0.452%
- hemolysis at 1 h, 25 µM [3]: 0%
- hemolysis at 1 h, 0.78 µM [4]: 0.08%
- hemolysis at 1 h, 0.39 µM [5]: 0.361%
- hemolysis at 1 h, 6.25 µM [6]: -0.361%
- hemolysis at 1 h, 12.5 µM [7]: -0.913%
- hemolysis at 1 h, 100 µM [8]: -0.251%
- hemolysis at 1 h, 50 µM [9]: -0.361%

Compound: O=CN1CCCN1C(=O)N1CCC[C@H]1C(=O)N1CCCN1C(=O)N1CCC[C@H]1C(=O)N1CCCN1C(=O)N1CCC[C@H]1C(=O)N1CCCN1C(=O)N1CCC[C@H]1C(=O)N1CCCN1C(=O)N1CCC[C@H]1C(=O)N1CCCN1C(=O)N1CCC[C@H]1C(=O)N1CCCN1C(=O)N1CCC[C@H]1C(=O)NCCO
- inhibition of growth at 32 µg/mL (Candida albicans): 3.52%
- inhibition of growth at 32 µg/mL (Pseudomonas aeruginosa): -5.12%
- Activity (Erythrocyte): Dose-dependent effect
- Activity (Lipid bilayer): inactive
- hemolysis at 1 h, 3.125 µM [1]: -0.045%
- hemolysis at 1 h, 1.56 µM [2]: -0.049%
- hemolysis at 1 h, 25 µM [3]: 0.41%
- hemolysis at 1 h, 0.78 µM [4]: 0.072%
- hemolysis at 1 h, 0.39 µM [5]: 0.023%
- inhibition of growth at 32 µg/mL (Acinetobacter baumannii): 6.14%
- inhibition of growth at 32 µg/mL (Staphylococcus aureus): 13.7%
- hemolysis at 1 h, 6.25 µM [6]: -0.29%
- hemolysis at 1 h, 12.5 µM [7]: -0.045%
- inhibition of growth at 32 µg/mL (Klebsiella pneumoniae): 5.64%
- hemolysis at 1 h, 100 µM [8]: 1.4%
- inhibition of growth at 32 µg/mL (Cryptococcus neoformans): -8.29%
- hemolysis at 1 h, 50 µM [9]: 0.4%
- inhibition of growth at 32 µg/mL (Escherichia coli): 5.64%

Compound: CC(C)(C)OC(=O)[C@@H]1CCCN1C(=O)N1CCCN1C(=O)[C@@H]1CCCN1C(=O)N1CCCN1C(=O)[C@@H]1CCCN1C(=O)N1CCCN1C(=O)[C@@H]1CCCN1C(=O)N1CCCN1C(=O)OCc1ccccc1
- inhibition of growth at 32 µg/mL (Candida albicans): 4.13%
- inhibition of growth at 32 µg/mL (Pseudomonas aeruginosa): -8.9%
- Activity (Erythrocyte): Dose-dependent effect
- Activity (Lipid bilayer): inactive
- hemolysis at 1 h, 3.125 µM [1]: 0.181%
- hemolysis at 1 h, 1.56 µM [2]: 0.361%
- hemolysis at 1 h, 25 µM [3]: 0%
- hemolysis at 1 h, 0.78 µM [4]: 0%
- hemolysis at 1 h, 0.39 µM [5]: 0.08%
- inhibition of growth at 32 µg/mL (Acinetobacter baumannii): 30.2%
- inhibition of growth at 32 µg/mL (Staphylococcus aureus): 13.6%
- hemolysis at 1 h, 6.25 µM [6]: 0.09%
- hemolysis at 1 h, 12.5 µM [7]: -0.09%
- inhibition of growth at 32 µg/mL (Klebsiella pneumoniae): -3.42%
- hemolysis at 1 h, 100 µM [8]: 0%
- inhibition of growth at 32 µg/mL (Cryptococcus neoformans): -0.865%
- hemolysis at 1 h, 50 µM [9]: -0.09%
- inhibition of growth at 32 µg/mL (Escherichia coli): -3.42%

Compound: O=C(O)[C@@H]1CCCN1C(=O)N1CCCN1C(=O)[C@@H]1CCCN1C(=O)N1CCCN1C(=O)[C@@H]1CCCN1C(=O)N1CCCN1C(=O)[C@@H]1CCCN1C(=O)N1CCCN1C(=O)[C@@H]1CCCN1C(=O)N1CCCN1C(=O)[C@@H]1CCCN1C(=O)N1CCCN1C(=O)[C@@H]1CCCN1C(=O)N1CCCN1C(=O)[C@@H]1CCCN1C(=O)N1CCCN1C(=O)OCc1ccccc1
- inhibition of growth at 32 µg/mL (Candida albicans): 2.73%
- inhibition of growth at 32 µg/mL (Pseudomonas aeruginosa): -9.17%
- Activity (Erythrocyte): Dose-dependent effect
- Activity (Lipid bilayer): inactive
- hemolysis at 1 h, 3.125 µM [1]: 0.271%
- hemolysis at 1 h, 1.56 µM [2]: -0.452%
- hemolysis at 1 h, 25 µM [3]: -0.181%
- hemolysis at 1 h, 0.78 µM [4]: -0.181%
- hemolysis at 1 h, 0.39 µM [5]: -0.271%
- inhibition of growth at 32 µg/mL (Acinetobacter baumannii): 4.46%
- inhibition of growth at 32 µg/mL (Staphylococcus aureus): 1.14%
- hemolysis at 1 h, 6.25 µM [6]: -0.09%
- hemolysis at 1 h, 12.5 µM [7]: 0.181%
- inhibition of growth at 32 µg/mL (Klebsiella pneumoniae): 4.92%
- hemolysis at 1 h, 100 µM [8]: -0.271%
- inhibition of growth at 32 µg/mL (Cryptococcus neoformans): -1.86%
- hemolysis at 1 h, 50 µM [9]: -0.361%
- inhibition of growth at 32 µg/mL (Escherichia coli): 4.92%

Compound: O=CN1CCCN1C(=O)N1CCC[C@H]1C(=O)N1CCCN1C(=O)N1CCC[C@H]1C(=O)N1CCCN1C(=O)N1CCC[C@H]1C(=O)N1CCCN1C(=O)N1CCC[C@H]1C(=O)N1CCCN1C(=O)N1CCC[C@H]1C(=O)N1CCCN1C(=O)N1CCC[C@H]1C(=O)NCCO
- inhibition of growth at 32 µg/mL (Candida albicans): 5.12%
- inhibition of growth at 32 µg/mL (Pseudomonas aeruginosa): -12.5%
- Activity (Erythrocyte): Dose-dependent effect
- Activity (Lipid bilayer): inactive
- hemolysis at 1 h, 3.125 µM [1]: -0.55%
- hemolysis at 1 h, 1.56 µM [2]: -0.12%
- hemolysis at 1 h, 25 µM [3]: 0.271%
- hemolysis at 1 h, 0.78 µM [4]: -0.16%
- hemolysis at 1 h, 0.39 µM [5]: -0.12%
- inhibition of growth at 32 µg/mL (Acinetobacter baumannii): 3.07%
- inhibition of growth at 32 µg/mL (Staphylococcus aureus): 1.36%
- hemolysis at 1 h, 6.25 µM [6]: -0.181%
- hemolysis at 1 h, 12.5 µM [7]: -0.452%
- inhibition of growth at 32 µg/mL (Klebsiella pneumoniae): 0.72%
- hemolysis at 1 h, 100 µM [8]: -0.55%
- inhibition of growth at 32 µg/mL (Cryptococcus neoformans): -11.1%
- hemolysis at 1 h, 50 µM [9]: -0.49%
- inhibition of growth at 32 µg/mL (Escherichia coli): 0.72%

Reference: ChEMBL document CHEMBL4196059, “Design, synthesis, and biological evaluation of stable β6.3-Helices: Discovery of non-hemolytic antibacterial peptides” (Eur J Med Chem, 2018)
